RORA act: activators of human nuclear receptor RORA; activation, % at 10 µM; CHO-K1 Gal4-RORA LBD luciferase reporter, luminescence; percent increase over mock-subtracted basal signal; actives 1.5% (n = 65,000); AID 560;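 active = activation above the mean of all tested compounds plus 3 SD, cut at about 49% in these data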
Target sequence (P35398 whole entry, looked up, the tested form may be a part): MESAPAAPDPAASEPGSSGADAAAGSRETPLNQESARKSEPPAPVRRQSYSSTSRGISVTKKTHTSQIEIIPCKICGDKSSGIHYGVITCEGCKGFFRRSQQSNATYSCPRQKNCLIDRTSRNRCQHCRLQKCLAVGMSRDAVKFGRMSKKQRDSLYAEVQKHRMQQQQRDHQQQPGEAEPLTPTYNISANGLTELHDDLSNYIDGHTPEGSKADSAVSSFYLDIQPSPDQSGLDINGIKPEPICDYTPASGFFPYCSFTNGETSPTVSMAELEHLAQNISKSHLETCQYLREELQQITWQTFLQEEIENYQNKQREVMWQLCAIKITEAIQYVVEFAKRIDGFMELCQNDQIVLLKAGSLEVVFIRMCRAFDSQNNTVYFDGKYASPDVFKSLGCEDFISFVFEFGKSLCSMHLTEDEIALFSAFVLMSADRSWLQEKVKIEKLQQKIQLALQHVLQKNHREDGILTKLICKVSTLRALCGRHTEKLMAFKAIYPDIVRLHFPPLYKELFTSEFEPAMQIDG
S1P3 ag: S1P3 (human) receptor agonism; S1P3 NFAT-BLA reporter cells, FRET ratio; relative to 1 µM S1P, basal subtracted; activation, % at 4.5 µM; actives 0.1% (n = 60,000);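 active = activation above the screen-wide mean plus 3 SD, cut at about 4.5% in these data, passing the limit was not always enough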
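material = human S1P3 NFAT-BLA reporter CHO cells | schedule = 4 h compound at 37 °C, 2 h substrate at RT | measured by = fluorescent BLA substrate, ex 405 nm, em 460/535 nm ratio | controls = 1 µM S1P reference | replication = primary once, confirmation triplicate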
M1 agonist: activates the M1 muscarinic receptor | CHO-M1 cells, Fluo-4 calcium fluorescence, agonist mode; hits give high values | B-score at 10 µM | actives 3% (n = 64,000);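 active = fluorescence rise, raw or as B-score row- and column-corrected plate score, outside the 99.7% band of its plate's samples, either direction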
SF1 activator: activates the human nuclear receptor SF-1; Q13285; CHO-K1 Gal4-SF-1 LBD luciferase reporter; % increase over DMSO SF-1-specific signal; activation, % at 10 µM; actives 1.9% (n = 65,000); AID 522;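 active = activation above the mean activation of all tested compounds plus 3 SD, cut at about 50% in these data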
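Assay system – CHO-K1 cells with Gal4–hSF-1 LBD chimera plus Gal4-driven luciferase · Quantity – 4,000 cells per well · Times – compound added 1 h post-seeding, 20 h exposure at 37 °C, 5% CO2 · Measured by – luciferase light emission · Benchmarks – DMSO and mock-transfected background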
M1 antag: M1 muscarinic receptor (rat) antagonism | B-score at 10 µM | P08482 | AID 628 | CHO-M1 cells, Fluo-4 calcium, ACh EC80 antagonist mode; hits give low values | actives 3.4% (n = 64,000);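 active = calcium fluorescence response, raw or row-and-column corrected B-score, differing from the plate sample mean either way at a set confidence level, mostly lower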
S1P1 ag-PAM: activates or potentiates agonism at human S1P1 receptor; activation, % at 9.5 µM; S1P1 CRE-bla cells, forskolin, beta-lactamase FRET, potentiator mode; S1P1 agonist co-added at EC20, 2 nM; 100% = saturating reference agonist, 0% = basal; actives 0.57% (n = 56,000); P21453; AID 449;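 active = activation above a cutoff set at the mean activation of all tested compounds plus 3 SD, cut at about 54% in these data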;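 also: forskolin at 4 µM as EC80 and the EC20 agonist is SEW2871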
M1 antag confirm: confirmation of rat M1 muscarinic receptor antagonists; shares compounds with M1 antag; CHO-M1 cells, Fluo-4 calcium, ACh EC80 antagonism; hits give low values; calcium response (max-min fluorescence) at 10 µM; actives 43% (n = 1,700);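 active = calcium response below the same-plate mean of wells given acetylcholine alone at its 80%-effect dose, minus 3 SD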
mGluR4 antag: acts on human mGluR4 in M1 antagonist selectivity test. shares compounds with M1 antag. CHO-mGluR4 calcium flux, Fluo-4 fluorescence, glutamate EC80; hits give low values. fluorescence response (max-min) at 10 µM. actives 0.9% (n = 1,700). AID 678;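 active = fluorescence response below the plate's average for near-maximal glutamate wells, less 3 SD of those wells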;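 also: raw unnormalized fluorescence span taken in the window right after glutamate addition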
Each line names hits and unclear results; the compound was inactive in the other large screens (follow-up assays come after a bar, where shown). Rows were chosen to be rich in hits. Some 8.8% of all compounds tested hit in one or more screens of this group.

O=C(CCn1nc(-c2ccc(Cl)cc2)ccc1=O)N1CCN(c2ccccn2)CC1	M1 antag -3 (no result: S1P3 ag, S1P1 ag-PAM) | M1 antag confirm inactive | mGluR4 antag inactive
CCCCN(CC)CCCNC(=O)c1cc2cc3ccc(OC)cc3nc2o1	M1 antag -4.75 | M1 antag confirm inactive | mGluR4 antag inactive
CN(C)c1nc(NS(=O)(=O)c2ccc(Cl)cc2)nc(N(C)C)n1	none
CN(C)CCC(=O)c1ccc2c(c1)OCO2	none
COc1ccc(N2CCN(CCNC(=O)c3c(C)cc(=O)oc3C)CC2)cc1	M1 antag -4.6 (no result: S1P3 ag, S1P1 ag-PAM) | M1 antag confirm 354 | mGluR4 antag inactive
c1ccc2c(N3CCCCC3)nc(N3CCCC3)nc2c1	M1 antag -2.6 (no result: S1P1 ag-PAM) | M1 antag confirm 493 | mGluR4 antag inactive
CCn1c(CSc2ncccn2)nnc1SCC(=O)N1CCc2ccccc21	M1 antag -5.44 | M1 antag confirm inactive | mGluR4 antag inactive
CCOC(=O)CCSCC(=O)Nc1nnc(C)s1	M1 antag -2.4 | M1 antag confirm inactive | mGluR4 antag inactive
CCCCC(CC)CNC(=O)c1cccs1 (stereo not given)	none (no result: S1P1 ag-PAM)
COc1ccc(-n2c(SCC(=O)Nc3ccccc3)nc3c(c2=O)SCC3)cc1	none
CN1C(=O)N(c2ccccc2)C(Nc2nncs2)C1(C)C (stereo not given)	none
CC[N+](C)(CC)CCOC(=O)C(O)(c1ccccc1)C1CCCCC1 (stereo not given)	M1 antag -16 | M1 antag confirm 10 | mGluR4 antag inactive
COC(=O)c1ccc(COc2ccc3c4c(c(=O)oc3c2)CCC4)o1	none (no result: S1P1 ag-PAM)
Cn1c(SCC(=O)N2CCN(c3ccccc3)CC2)nnc1-c1cc2ccccc2o1	none (no result: S1P1 ag-PAM)
Cc1noc(/C=C/N(C)C)c1S(=O)(=O)N1CCC(C(=O)O)CC1	none
CCOC(=O)N1CCN(C(=O)C2CCCN(Cc3nc(-c4ccc(Cl)cc4)oc3C)C2)CC1 (stereo not given)	M1 antag -3.78 | M1 antag confirm 343 | mGluR4 antag inactive
O=C(CCS(=O)(=O)c1cccc2nsnc12)N1CCN(Cc2ccc3c(c2)OCO3)CC1	M1 antag -2.49 (no result: S1P3 ag, S1P1 ag-PAM) | M1 antag confirm inactive | mGluR4 antag inactive
Cc1ccc(C2CC(=O)c3cnc(N4CCN(c5ccccc5)CC4)nc3C2)cc1 (stereo not given)	M1 antag -5.8 | M1 antag confirm inactive | mGluR4 antag inactive
COc1ccc(CCNC(=O)c2cc3ccccn3n2)c(OC)c1OC	none
Cc1ccc2c(c1)c1ncnc(N3CCOCC3)c1n2C	none
COc1ccc(Oc2cn[nH]c2-c2ccc(O)cc2O)cc1	none
O=C(c1cc2nc3c(c(C(F)(F)F)n2n1)CCc1ccccc1-3)N1CCN2CCCC2C1 (stereo not given)	M1 antag -3.1 | M1 antag confirm 343 | mGluR4 antag inactive
COc1nc(Nc2ccc(OC)c(Cl)c2)nc(OC)n1	M1 antag -1.2 | M1 antag confirm inactive | mGluR4 antag inactive
Nc1ncnc2nc(SCCN3CCCCC3)[nH]c12	M1 antag -2.78 | M1 antag confirm inactive | mGluR4 antag inactive
CSc1nnc2c3cc(C)ccc3n(Cc3ccccc3)c2n1	none
Cn1ccnc1SCC(=O)c1cc2ccccc2o1	M1 antag -3.2 (no result: S1P3 ag, S1P1 ag-PAM) | M1 antag confirm inactive | mGluR4 antag inactive
Cc1cccc(OCc2nnc(SCC(=O)Nc3ccc(C)c(Cl)c3)o2)c1	none
CC(=O)c1ccc(C(C)(C)c2ccc(C(C)=O)s2)s1	M1 antag -2.6 | M1 antag confirm 518 | mGluR4 antag inactive
c1ccc2c(c1)c1c3n2CCNC3CCC1 (stereo not given)	none
COc1ccccc1OCCCCCc1c(C)n[nH]c1C	none
CCOC(=O)C1CCCN(c2c(NCCCN(CC)c3cccc(C)c3)c(=O)c2=O)C1 (stereo not given)	M1 antag -5.23 | M1 antag confirm inactive | mGluR4 antag inactive
CCC(CO)n1cnnc1-c1ccncc1 (stereo not given)	none
Cc1ccccc1OCc1nnc2c3cnn(C)c3ncn12	none
Cc1ccc(Cl)cc1N(CC(=O)N1CCCCCC1)S(C)(=O)=O	M1 antag -2.87 (no result: S1P3 ag, S1P1 ag-PAM) | M1 antag confirm inactive | mGluR4 antag inactive
COCCN(C(=O)Cn1nnc2ccccc21)C(C(=O)NC1CCCC1)c1cccc(OC)c1OC (stereo not given)	M1 antag -3.9 | M1 antag confirm inactive | mGluR4 antag inactive
CCOC(=O)C(C(=O)Nc1ccccc1)C1CCCCC1 (stereo not given)	none
COC(=O)CSC1=C(C#N)C(c2ccc(F)cc2)CC(=O)N1 (stereo not given)	M1 antag -2.23 | M1 antag confirm inactive | mGluR4 antag inactive
Cc1sc2ncnc(NCC(c3ccco3)N(C)C)c2c1C (stereo not given)	M1 antag -21 | M1 antag confirm inactive | mGluR4 antag inactive
Cc1ccc(NC(=O)CS(=O)CC(=O)NC2CCN(Cc3ccccc3)CC2)c(C)c1 (stereo not given)	M1 antag -7.8 | M1 antag confirm inactive | mGluR4 antag inactive
COCCn1c(=N)c(C(=O)NCCc2ccccc2)cc2c(=O)n3cccc(C)c3nc21	M1 antag -4.7 | M1 antag confirm 194 | mGluR4 antag inactive
Cc1nc(SCC(=O)N2CCN(c3ccccc3)CC2)c2c(=O)n(C)c(=O)n(C)c2n1	none
Cc1ccccc1OCC(=O)Nc1ccc2c(c1)OCO2	none
CC1CCc2nc3ccc(S(=O)(=O)N4CCC(C(=O)NC5CCCC5)CC4)cc3c(C(=O)O)c2C1 (stereo not given)	none
Cc1cc2nc(SCCN3CCCC3)[nH]c2cc1C	M1 antag -1.91 | M1 antag confirm inactive | mGluR4 antag inactive
O=C(COc1c(F)c(F)cc(F)c1F)NC(=O)NC1CCCC1	M1 antag -12 | M1 antag confirm 223 | mGluR4 antag inactive
CCCC(=O)c1c(NC(C)C)cc(C)oc1=O	none
CCOCCCNC(=O)C(NC(=O)C1CCC(=O)N1)c1ccc(C)cc1 (stereo not given)	none (no result: S1P3 ag, S1P1 ag-PAM)
CCc1nnc(SCC(=O)N2CCCc3ccccc32)nc1CC	M1 antag -3.34 | M1 antag confirm inactive | mGluR4 antag inactive
CCc1nc2ccccc2n1CCC(C)C	none (no result: M1 agonist, M1 antag)

Screening data: PubChem BioAssay, several laboratories
